Results as given in ChEMBL document CHEMBL4406803, “A- and D-Ring Structural Modifications of an Androsterone Derivative Inhibiting 17β-Hydroxysteroid Dehydrogenase Type 3: Chemical Synthesis and Structure-Activity Relationships” (J Med Chem, 2019).
Calls of active or inactive are those of the source. No cut-off for these calls is given here.

Columns and labels:
LAPC4 [1] = assay: Antiproliferative activity against human LAPC4 cells expressing androgen receptor assessed as inhibition of cell proliferation at 0.1 uM supplemented with fresh medium containing compounds every 3 days for 7 days by MTS assay relative to control; format: functional
Outline: (§1)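 Androgen-dependent LAPC-4 cells were seeded at 5,000 per well in IMDM with 5% dextran-coated charcoal-treated FBS and pre-incubated 24 h at 37 °C, 5% CO2. Compounds were added from DMSO stock at 0.1, 0.5 and 1.0 µM, with 0.05% DMSO in controls. Incubation lasted 7 days, with a medium change at day 3. Growth was read by MTS (4 h, 490 nm) as % of untreated control (100%), in triplicate.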

[2] = target: T1, 17-beta-hydroxysteroid dehydrogenase type 3 (Homo sapiens) (UniProt P37058); assay: Inhibition of 17beta-HSD3 (unknown origin) expressed in human LNCAP cells assessed as reduction in [14C]-testosterone formation from [14C]-4-androstene-3,17-dione at 1 uM measured after 1 hr relative to control; format: cell-based
T1 sequence (whole entry): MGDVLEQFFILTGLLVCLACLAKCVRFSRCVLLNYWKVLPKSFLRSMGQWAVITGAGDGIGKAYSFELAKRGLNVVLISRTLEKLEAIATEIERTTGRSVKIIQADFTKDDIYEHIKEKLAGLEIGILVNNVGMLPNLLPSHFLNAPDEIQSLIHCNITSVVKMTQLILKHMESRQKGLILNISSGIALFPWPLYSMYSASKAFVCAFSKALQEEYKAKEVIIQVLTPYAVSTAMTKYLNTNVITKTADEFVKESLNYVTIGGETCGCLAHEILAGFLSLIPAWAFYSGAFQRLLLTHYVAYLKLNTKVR
Outline: (§2)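 LNCaP cells stably transfected with 17β-HSD3 were plated at 10,000 per well in hygromycin-free medium and grown 2 days. They were then given 15 nM [14C]-4-androstenedione plus inhibitor at 0.1, 0.5 or 1.0 µM (0.05% DMSO final) for 1 h. Steroids were ether-extracted, separated by TLC and quantified by radioimaging. Results are % inhibition of conversion to T.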

PC-3 [3] = assay: Antiproliferative activity against AR-deficient human PC3 cells assessed as reduction in cell proliferation at 0.5 uM measured after 3 days by MTS assay relative to control; format: functional; design: scale not given: the % may be the effect or the level left
Outline: (§3)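 Androgen-independent PC-3 cells were plated at 3,000 per well in triplicate in RPMI-1640 with 10% FBS. Compounds were added at 0.1, 0.5 and 1.0 µM from DMSO stock, with 0.05% DMSO in controls, and incubated 3 days. Growth was read by MTS (4 h, 490 nm) and expressed as % of non-treated control (100%).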

[4] = target: T1, 17-beta-hydroxysteroid dehydrogenase type 3 (Homo sapiens); assay: Inhibition of 17beta-HSD3 (unknown origin) expressed in human LNCAP cells assessed as reduction in [14C]-testosterone formation from [14C]-4-androstene-3,17-dione at 0.1 uM measured after 1 hr relative to control; format: cell-based; outline: as §2
T47D [5] = assay: Estrogenic activity in human T47D cells assessed as stimulation of cell proliferation at 1 to 5 uM; format: ADME, cell-based
[6] = target: T2, 17-beta-hydroxysteroid dehydrogenase type 3 (Rattus norvegicus, UniProt O54939); assay: Inhibition of 17beta-HSD3 in Sprague-Dawley rat testes microsomal fraction assessed as reduction in [14C]-testosterone formation from [14C]-4-androstene-3,17-dione measured after 2 hrs; design: species or system Testis
T2 sequence (O54939 whole entry): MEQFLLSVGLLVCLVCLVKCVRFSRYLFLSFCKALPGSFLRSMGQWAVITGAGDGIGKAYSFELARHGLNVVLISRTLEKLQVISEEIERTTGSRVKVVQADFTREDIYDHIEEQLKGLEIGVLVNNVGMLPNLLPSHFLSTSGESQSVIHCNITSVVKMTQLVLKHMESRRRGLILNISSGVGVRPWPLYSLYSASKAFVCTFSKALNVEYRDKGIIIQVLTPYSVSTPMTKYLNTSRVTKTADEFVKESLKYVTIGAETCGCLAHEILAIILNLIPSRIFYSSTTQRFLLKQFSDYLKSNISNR
Outline: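 The enzyme source was a microsomal fraction from Sprague-Dawley rat testes, prepared by homogenization in phosphate/sucrose/EDTA buffer (pH 7.5) and centrifugation at 100,000 g. The assay ran 2 h at 37 °C in 50 mM sodium phosphate (pH 7.4, 20% glycerol, 1 mM EDTA) with NADPH cofactor and [14C]-4-androstenedione. [14C]-T formation was measured at six inhibitor concentrations in triplicate, and IC50 was fitted from the curves.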

PC-3 [7] = assay: Antiproliferative activity against AR-deficient human PC3 cells assessed as reduction in cell proliferation at 1 uM measured after 3 days by MTS assay relative to control; format: functional; design: scale not given: the % may be the effect or the level left; outline: as §3
[8] = Plasma concentration in mouse at 25 mg/kg, sc administered as single dose measured after 3 hrs by LC-MS/MS analysis; format: ADME, organism-based
Outline: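 Female mice were fasted 8 h, then given a single 25 mg/kg subcutaneous dose in 0.1 mL of 0.4% aqueous methylcellulose with 8% DMSO. At 3 h, blood was taken by cardiac puncture into K-EDTA tubes (3 mice per group). Plasma was extracted and analysed by LC-MS/MS against a plasma calibration curve.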

LAPC4 [9] = assay: Antiproliferative activity against human LAPC4 cells expressing androgen receptor assessed as inhibition of cell proliferation at 1 uM supplemented with fresh medium containing compounds every 3 days for 7 days by MTS assay relative to control; format: functional; outline: as §1
T47D [10] = assay: Antiproliferative activity against human T47D cells assessed as reduction in cell proliferation at 1 to 5 uM; format: functional, cell-based
PC-3 [11] = assay: Antiproliferative activity against AR-deficient human PC3 cells assessed as reduction in cell proliferation at 0.1 uM measured after 3 days by MTS assay relative to control; format: functional; design: scale not given: the % may be the effect or the level left; outline: as §3
LAPC4 [12] = assay: Antiproliferative activity against human LAPC4 cells expressing androgen receptor assessed as inhibition of cell proliferation at 0.5 uM supplemented with fresh medium containing compounds every 3 days for 7 days by MTS assay relative to control; format: functional; outline: as §1
[13] = target: T1, 17-beta-hydroxysteroid dehydrogenase type 3 (Homo sapiens); assay: Inhibition of 17beta-HSD3 (unknown origin) expressed in human LNCAP cells assessed as reduction in [14C]-testosterone formation from [14C]-4-androstene-3,17-dione at 0.5 uM measured after 1 hr relative to control; format: cell-based; outline: as §2
[14] = target: T3, 17-beta-hydroxysteroid dehydrogenase type 3 (Homo sapiens, UniProt P37058); assay: Inhibition of 17beta-HSD3 (unknown origin) expressed in human LNCAP cells assessed as reduction in [14C]-testosterone formation from [14C]-4-androstene-3,17-dione measured after 1 hr; format: cell-based
T3 sequence (P37058 whole entry): T1 sequence (whole entry)
Outline: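 Transfected LNCaP[17β-HSD3] cells were incubated 1 h with 15 nM [14C]-4-androstenedione and inhibitor at seven concentrations (0.001–5.0 µM; 0.05% DMSO). [14C]-T formation was measured by TLC and radioimaging. IC50 was obtained by curve fitting, averaging two independent experiments in triplicate.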

[15] = Stability of the compound in human liver S9 fraction at 10 uM measured after 1 hr by NADPH by HPLC-MS analysis; format: ADME, subcellular; conditions: s9, 1 h
Outline: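 Substrate (10 µM) was incubated 1 h at 37 °C with 40 µg human liver S9 fraction in 50 mM Tris with 10 mM MgCl2, with or without 10 mM NADPH. The reaction was stopped with MeOH. Remaining parent was measured by HPLC-MS (UV 190 nm) as the AUC ratio with/without NADPH ×100. Values are the mean ± SD of four independent experiments.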

LAPC4 [16] = assay: Antiproliferative activity against human LAPC4 cells expressing androgen receptor assessed as inhibition of cell proliferation supplemented with fresh medium containing compounds every 3 days for 7 days by MTS assay; format: functional, cell-based; outline: as §1
LAPC4 [17] = assay: Antiproliferative activity against human LAPC4 cells expressing androgen receptor assessed as inhibition of cell proliferation at 0.1 uM measured after 3 days by MTS assay relative to control; format: functional; conditions: LAPC4, 72 h
LAPC4 [18] = assay: Antiproliferative activity against human LAPC4 cells expressing androgen receptor assessed as inhibition of cell proliferation at 1 uM measured after 3 days by MTS assay relative to control; format: functional; conditions: LAPC4, 72 h
LAPC4 [19] = assay: Antiproliferative activity against human LAPC4 cells expressing androgen receptor assessed as inhibition of cell proliferation at 0.5 uM measured after 3 days by MTS assay relative to control; format: functional; conditions: LAPC4, 72 h

| Structure (SMILES) | inhibition [2] [%] | inhibition [4] [%] | IC50 [6] [nM] | concentration at 3 h [8] [ng/mL] | inhibition [13] [%] | IC50 [14] [nM] | Stability [15] | inhibition (INH) (LAPC4 [1]) [%] | Activity (PC-3 [3]) [%] | Activity (T47D [5]) | Activity (PC-3 [7]) [%] | inhibition (INH) (LAPC4 [9]) [%] | Activity (T47D [10]) | Activity (PC-3 [11]) [%] | inhibition (INH) (LAPC4 [12]) [%] | inhibition (LAPC4 [16]) | inhibition at 0.1 µM (LAPC4 [17]) [%] | inhibition at 1 µM (LAPC4 [18]) [%] | inhibition at 0.5 µM (LAPC4 [19]) [%] |
| --- | --- | --- | --- | --- | --- | --- | --- | --- | --- | --- | --- | --- | --- | --- | --- | --- | --- | --- | --- |
| CC1CN(S(=O)(=O)c2ccccc2C(F)(F)F)C(C)CN1Cc1cc2c(cc1O)CC[C@@H]1[C@@H]2CC[C@]2(C)C(=O)CC[C@@H]12 (some centres not stated) | 84 | 50 | 120 | 89.3 | 76 | 170 | – | 0 | 5 | Non-Toxic | 7 | 6 | inactive | 4 | 7 | – | – | – | – |
| C#C[C@]1(O)CC[C@H]2[C@@H]3CCc4cc(OC)c(N5CCN(C(=O)[C@@H]6CCCN6C(=O)c6ccc7ccccc7n6)CC5)cc4[C@H]3CC[C@@]21C | – | – | – | – | – | – | – | – | 20 | – | 39 | – | – | 3 | – | – | 19 | 69 | 62 |
| CC1CN(S(=O)(=O)c2ccccc2C(F)(F)F)C(C)CN1C[C@@]1(O)CC[C@@]2(C)[C@@H](CC[C@@H]3[C@@H]2CC[C@]2(C)C(=O)CC[C@@H]32)C1 (some centres not stated) | 100 | 60 | 80 | 27.7 | 96 | 90 | Unstable | 4 | 6 | – | 11 | 67 | – | 9 | 52 | Dose-dependent effect | – | – | – |
| CC1CN(S(=O)(=O)c2ccccc2C(F)(F)F)C(C)CN1CCc1ccc2c(c1)CC[C@@H]1[C@@H]2CC[C@]2(C)C(=O)CC[C@@H]12 (some centres not stated) | 70 | 38 | 100 | 51.6 | 60 | 130 | – | 48 | 5 | Non-Toxic | 1 | 79 | inactive | 1 | 80 | Dose-dependent effect | – | – | – |

Second part, led by results:

| inhibition [2] [%] | inhibition [4] [%] | IC50 [6] [nM] | concentration at 3 h [8] [ng/mL] | inhibition [13] [%] | IC50 [14] [nM] | Stability [15] | Structure (SMILES) | inhibition (INH) (LAPC4 [1]) [%] | Activity (PC-3 [3]) [%] | Activity (T47D [5]) | Activity (PC-3 [7]) [%] | inhibition (INH) (LAPC4 [9]) [%] | Activity (T47D [10]) | Activity (PC-3 [11]) [%] | inhibition (INH) (LAPC4 [12]) [%] | inhibition (LAPC4 [16]) | inhibition at 0.1 µM (LAPC4 [17]) [%] | inhibition at 1 µM (LAPC4 [18]) [%] | inhibition at 0.5 µM (LAPC4 [19]) [%] |
| --- | --- | --- | --- | --- | --- | --- | --- | --- | --- | --- | --- | --- | --- | --- | --- | --- | --- | --- | --- |
| – | – | 60 | 48.7 | – | 20 | – | CC1CN(S(=O)(=O)c2ccccc2C(F)(F)F)C(C)CN1CC(O)c1ccc2c(c1)CC[C@@H]1[C@@H]2CC[C@]2(C)C(=O)CC[C@@H]12 (single isomer, unassigned; diastereomer B) | -3 | 6 | – | 5 | 44 | – | 8 | 32 | – | – | – | – |
| 90 | 45 | 110 | 108 | 78 | 100 | Stable | CC1CN(S(=O)(=O)c2ccccc2C(F)(F)F)C(C)CN1C(=O)c1ccc2c(c1)CC[C@@H]1[C@@H]2CC[C@]2(C)C(=O)CC[C@@H]12 (some centres not stated) | 40 | 0 | – | 6 | 63 | – | 7 | 54 | Dose-dependent effect | – | – | – |
